Source: ChEMBL document CHEMBL1154123, “Targeted isolation and structure elucidation of stilbene glycosides from the bark of Lysidice brevicalyx Wei guided by biological and chemical screening” (J Nat Prod, 2008)

Assays:
[1] = Antioxidant activity against ferrous ion-induced lipid peroxidation in liver microsomes assessed as inhibition rate at 10 uM by TBA method in presence of cysteine; format: functional; set-up: scale not given: the % may be the effect or the level left; details: Microsome
In short: (§1)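 Liver microsomal protein (1.0 mg in 1 mL 0.1 M PBS, pH 7.4) incubated with […] cysteine and test sample at 37 °C for 15 min; peroxidation initiated with 0.05 mM FeSO4. Stopped with 20% trichloroacetic acid, centrifuged, supernatant heated with 0.67% TBA 10 min at 100 °C. MDA read at 532 nm; inhibition rate calculated against Fe2+-cysteine and solvent-only controls. Vitamin E positive control.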

[2] = Antioxidant activity against ferrous ion-induced lipid peroxidation in liver microsomes assessed as inhibition rate at 100 uM by TBA method in presence of cysteine; format: functional; set-up: scale not given: the % may be the effect or the level left; details: Microsome; in short: as §1

Row | Structure (SMILES) | Activity [1] | Activity [2]
1 | C[C@@H]1O[C@@H](OC[C@H]2O[C@@H](Oc3cc(O)cc(/C=C\c4ccc(O)cc4)c3)[C@H](O[C@@H]3O[C@@H](C)[C@H](O)[C@@H](O)[C@H]3O)[C@@H](O)[C@@H]2O)[C@H](O)[C@H](O)[C@H]1O | 8% | 25%
2 | OC[C@H]1O[C@@H](Oc2cc(O)cc(/C=C/c3ccc(O)cc3)c2)[C@H](O)[C@@H](O)[C@@H]1O | 29% | 100%
3 | C[C@@H]1O[C@@H](O[C@H]2[C@H](Oc3cc(O)cc(/C=C\c4ccc(O)cc4)c3)O[C@H](CO)[C@@H](O)[C@@H]2O)[C@H](O)[C@H](O)[C@H]1O | 11% | 10%
4 | C[C@@H]1O[C@@H](O[C@H]2[C@H](Oc3cc(O)cc(/C=C/c4ccc(O)cc4)c3)OC[C@@H](O)[C@@H]2O)[C@H](O)[C@H](O)[C@H]1O | 6% | 67%
5 | COc1ccc(CCN(C)CCCC(C#N)(c2ccc(OC)c(OC)c2)C(C)C)cc1OC (configuration not stated) | 33% | 81%
6 | C[C@@H]1O[C@@H](O[C@H]2[C@H](Oc3cc(O)cc(/C=C/c4ccc(O)cc4)c3)O[C@H](CO)[C@@H](O)[C@@H]2O)[C@H](O)[C@H](O)[C@H]1O | 9% | 39%
7 | C[C@@H]1O[C@@H](OC[C@H]2O[C@@H](Oc3cc(O)cc(/C=C/c4ccc(O)cc4)c3)[C@H](O)[C@@H](O)[C@@H]2O)[C@H](O)[C@H](O)[C@H]1O | 11% | 31%
8 | OC[C@H]1O[C@@H](O[C@H]2[C@H](Oc3cc(O)cc(/C=C/c4ccc(O)cc4)c3)OC[C@@H](O)[C@@H]2O)[C@H](O)[C@@H](O)[C@@H]1O | 5% | 29%
9 | C[C@@H]1O[C@@H](OC[C@H]2O[C@@H](Oc3cc(O)cc(/C=C/c4ccc(O)cc4)c3)[C@H](O[C@@H]3O[C@@H](C)[C@H](O)[C@@H](O)[C@H]3O)[C@@H](O)[C@@H]2O)[C@H](O)[C@H](O)[C@H]1O | 5% | 39%
10 | C[C@@H]1O[C@@H](OC[C@H]2O[C@@H](Oc3cc(O)cc(/C=C\c4ccc(O)cc4)c3)[C@H](O)[C@@H](O)[C@@H]2O)[C@H](O)[C@H](O)[C@H]1O | 0% | 15%
11 | Oc1ccc(/C=C/c2cc(O)cc(O[C@@H]3O[C@H](CO[C@@H]4OC[C@@H](O)[C@H](O)[C@H]4O)[C@@H](O)[C@H](O)[C@H]3O)c2)cc1 | 4% | 21%
